The source made the active and inactive calls. The calls are words filed in the database; no cut-off is given here.
Legend:
[1] = Antiproliferative activity against human PC3 cells after 48 hrs by WST-1 assay; type: functional, cell-based; details: PC-3, 48 h
Method in brief: (§1)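 Exponentially growing cells in DMEM/10% FBS seeded at 5 × 10^3 per well, left overnight, then exposed 48 h to compounds diluted from DMSO; WST-1 added for 2 h, absorbance at 450 nm (reference 620 nm); viability as ratio to DMSO controls; three independent experiments, triplicate points; IC50 by nonlinear regression (log inhibitor vs normalized response, variable slope).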

U-87 MG [2] = experiment: Induction of apoptosis in human U87MG cells assessed as viable cells at 3 uM after 24 hrs by Annexin V-PE/7-AAD staining-based FACS analysis (reference value: 96.7%); type: functional, U-87MG ATCC; details: read-out: Activity
[3] = Cell cycle arrest in human U87MG cells at < 3 uM after 24 hrs by propidium iodide staining-based flow cytometry; type: functional; details: U-87MG ATCC
Method in brief: (§2)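 Cells plated at 10^5 per well, left overnight, then exposed 24 h to compound or vehicle; stained 15 min at 37 °C with propidium iodide/Triton buffer; DNA content by flow cytometry, phase distribution fitted by Dean–Jett–Fox; HCT-116 at 0.3–0.5 μM, U87-MG at 0.3–3 μM; significance by unpaired Student's t test; one representative experiment.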

[4] = (§3) Inhibition of colony formation in human PC3 cells after 2 weeks by crystal violet staining-based assay; type: functional, cell-based; details: PC-3, 336 h
Method in brief: (§4)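 Seeding: 250 cells per well for HCT-116, 300 for U87MG, MDA-MB-231 and PC-3; incubated overnight, then exposed to a range of concentrations for 2 weeks. Fixed in 4% paraformaldehyde 30 min at room temperature, stained with 0.1% crystal violet. Colonies over 50 cells counted; colony formation rate calculated; IC50 by nonlinear regression.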

PC-3 = experiment: as §3; type: functional, cell-based; method in brief: as §4
U-87 MG [5] = experiment: Reduction of cell adherence in human U87MG cells after 30 mins by toluidine blue staining-based […]; type: functional; details: U-87MG ATCC
Method in brief: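 U87-MG cells grown in 10% serum, trypsinised, diluted to 100 000 cells/mL in 10% serum medium, then treated 30 min with compound or DMSO. 20 000 cells per well allowed to attach 1 h. Fixed in 4% paraformaldehyde 30 min, stained with 0.1% toluidine blue in 4% PFA 30 min, washed, OD read at 620 nm for attached cells.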

[6] = Antimigratory activity in human U87MG cells at 3 uM […] by transwell membrane assay; type: functional, U-87MG ATCC
MDA-MB-231 = experiment: Antiproliferative activity against human MDA-MB-231 cells after 48 hrs by WST-1 assay; type: functional, cell-based; details: MDA-MB-231, 48 h; method in brief: as §1
[7] = Cell cycle arrest in human U87MG cells assessed as accumulation at G2 phase at 3 uM after 24 hrs by propidium iodide staining-based flow cytometry relative to control; type: functional; details: U-87MG ATCC
Method in brief: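 U87-MG cells plated at 10^5 per well, incubated overnight, then exposed to compound or vehicle control for 24 h. Cells stained with propidium iodide in PI/triton buffer for 15 min at 37 °C and analysed by flow cytometry. Cell-cycle phases were assigned by the Dean–Jett–Fox method. Significance was tested by unpaired Student's t test, and one representative experiment is shown.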

HCT-116 [8] = experiment: Induction of apoptosis in human HCT116 cells at < 0.5 uM after 24 hrs by Annexin V-PE/7-AAD staining-based FACS analysis; type: functional, cell-based
Focal adhesion kinase 1 [9] = molecular target: T1, Focal adhesion kinase 1 (Homo sapiens, UniProt Q05397); experiment: Inhibition of FAK phosphorylation at tyrosine 397 in human PC3 cells after 48 hrs by FACEFAK ELISA; type: cell-based; details: PC-3
Method in brief: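 Cells in DMEM with 10% FBS, 3 × 10^3 per well, treated 48 h at 0.1, 1 and 10 μM. Fixed in 4% formaldehyde; antibodies to pTyr397-FAK or total FAK, HRP secondary, read at 450 nm. Crystal violet cell count at 595 nm. Phospho-FAK normalised to total FAK and cell number; fold decrease versus control, triplicate readings, three independent experiments.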
Target sequence in this assay (Q05397 2-1052 limits assumed): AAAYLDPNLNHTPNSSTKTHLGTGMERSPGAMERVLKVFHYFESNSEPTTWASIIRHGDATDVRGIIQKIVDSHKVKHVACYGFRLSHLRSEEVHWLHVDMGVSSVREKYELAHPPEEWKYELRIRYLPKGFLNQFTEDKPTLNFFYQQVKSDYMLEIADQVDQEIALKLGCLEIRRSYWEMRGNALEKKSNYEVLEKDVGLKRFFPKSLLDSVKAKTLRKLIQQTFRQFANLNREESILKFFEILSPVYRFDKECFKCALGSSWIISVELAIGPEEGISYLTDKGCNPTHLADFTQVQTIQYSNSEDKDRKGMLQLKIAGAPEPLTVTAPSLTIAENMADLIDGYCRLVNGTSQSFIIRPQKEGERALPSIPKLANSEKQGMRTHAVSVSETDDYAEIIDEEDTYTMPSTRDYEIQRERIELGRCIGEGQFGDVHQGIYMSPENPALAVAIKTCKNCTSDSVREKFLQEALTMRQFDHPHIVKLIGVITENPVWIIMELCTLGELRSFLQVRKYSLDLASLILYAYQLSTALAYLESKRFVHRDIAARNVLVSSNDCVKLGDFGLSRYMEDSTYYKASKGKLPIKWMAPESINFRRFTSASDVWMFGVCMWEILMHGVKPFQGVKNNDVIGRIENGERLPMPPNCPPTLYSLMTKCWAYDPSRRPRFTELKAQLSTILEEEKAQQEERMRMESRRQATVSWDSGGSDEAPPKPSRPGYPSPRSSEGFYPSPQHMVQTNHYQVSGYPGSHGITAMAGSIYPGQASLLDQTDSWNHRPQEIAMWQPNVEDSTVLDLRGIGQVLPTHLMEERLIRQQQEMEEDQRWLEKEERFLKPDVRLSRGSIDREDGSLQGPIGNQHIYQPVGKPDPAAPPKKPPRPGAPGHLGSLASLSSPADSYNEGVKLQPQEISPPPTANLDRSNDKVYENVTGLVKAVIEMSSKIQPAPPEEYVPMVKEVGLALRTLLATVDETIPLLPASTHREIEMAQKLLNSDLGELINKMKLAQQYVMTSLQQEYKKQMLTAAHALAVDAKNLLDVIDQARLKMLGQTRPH

[10] = Cell cycle arrest in human U87MG cells assessed as accumulation at G2/M phase at 3 uM after 24 hrs by propidium iodide staining-based flow cytometry (reference value: 20%); type: functional; details: U-87MG ATCC; method in brief: as §2
U-87 MG [11] = experiment: Induction of apoptosis in human U87MG cells assessed as necrotic cells at 3 uM after 24 hrs by Annexin V-PE/7-AAD staining-based FACS analysis (reference value: 1.06%); type: functional, U-87MG ATCC
HCT-116 [12] = experiment: Induction of apoptosis in human HCT116 cells assessed as viable cells at 0.5 uM after 24 hrs by Annexin V-PE/7-AAD staining-based FACS analysis (reference value: 93.2%); type: functional; details: HCT-116, 24 h, read-out: Activity
Focal adhesion kinase 1 [13] = molecular target: T1, Focal adhesion kinase 1; experiment: Inhibition of FAK (unknown origin) using ULight-poly GT as substrate after 1.6 hrs by TR-FRET assay
Target sequence in this assay (Q05397 whole entry): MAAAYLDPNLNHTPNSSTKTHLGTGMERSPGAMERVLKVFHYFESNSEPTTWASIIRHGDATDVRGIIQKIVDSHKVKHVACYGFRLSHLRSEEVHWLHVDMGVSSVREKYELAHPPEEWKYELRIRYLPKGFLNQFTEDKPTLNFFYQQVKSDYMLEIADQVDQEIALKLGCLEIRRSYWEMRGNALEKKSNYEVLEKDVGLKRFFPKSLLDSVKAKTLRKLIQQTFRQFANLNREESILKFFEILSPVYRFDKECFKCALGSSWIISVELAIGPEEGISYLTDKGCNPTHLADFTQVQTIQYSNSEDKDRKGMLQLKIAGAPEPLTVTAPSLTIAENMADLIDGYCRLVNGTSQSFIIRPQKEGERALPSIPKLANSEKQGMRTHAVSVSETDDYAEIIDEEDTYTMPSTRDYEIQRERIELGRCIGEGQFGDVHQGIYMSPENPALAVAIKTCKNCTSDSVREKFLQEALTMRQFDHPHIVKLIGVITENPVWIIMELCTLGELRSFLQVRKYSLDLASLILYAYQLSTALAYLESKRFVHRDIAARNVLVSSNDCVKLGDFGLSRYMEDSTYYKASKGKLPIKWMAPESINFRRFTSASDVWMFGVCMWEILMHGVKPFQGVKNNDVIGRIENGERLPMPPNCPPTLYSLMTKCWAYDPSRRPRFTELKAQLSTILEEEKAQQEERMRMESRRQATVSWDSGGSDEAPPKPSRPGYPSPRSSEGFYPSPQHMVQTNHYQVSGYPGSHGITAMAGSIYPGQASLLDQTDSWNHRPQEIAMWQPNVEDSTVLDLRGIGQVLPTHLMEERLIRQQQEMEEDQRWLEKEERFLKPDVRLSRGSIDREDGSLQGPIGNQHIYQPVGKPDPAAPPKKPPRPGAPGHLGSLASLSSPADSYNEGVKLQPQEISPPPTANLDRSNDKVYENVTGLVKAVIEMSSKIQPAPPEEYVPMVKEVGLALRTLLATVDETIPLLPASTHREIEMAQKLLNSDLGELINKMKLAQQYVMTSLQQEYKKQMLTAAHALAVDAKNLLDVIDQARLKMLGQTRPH

IC50 [4]: 630 nM
IC50 (MDA-MB-231): 800 nM
inhibition (Focal adhesion kinase 1 [9]): Dose-dependent effect
IC50 (Focal adhesion kinase 1 [13]): 50 nM
Compound: C=COC(=O)NCc1ccc(Nc2nc(Nc3ccccc3C(=O)NC)n3ccnc3n2)cc1
IC50 [1]: 290 nM
viability at 3 µM (U-87 MG [2]): 97.4%
Activity [3]: Active
inhibition (PC-3): Dose-dependent effect
Activity (U-87 MG [5]): Dose-dependent effect
Activity [6]: 69.5%
Ratio [7]: 2.9
Activity (HCT-116 [8]): Active
Activity [10]: 58.8%
Activity (U-87 MG [11]): 0.804%
viability at 0.5 µM (HCT-116 [12]): 62.9%

From ChEMBL document CHEMBL3392964, “Design, synthesis, and evaluation of novel imidazo[1,2-a][1,3,5]triazines and their derivatives as focal adhesion kinase inhibitors with antitumor activity” (J Med Chem, 2015)
